Screens deposited in PubChem BioAssay by several laboratories.
The list is not random: actives were taken first. Their share in the collection is about 3.9%.
TAAR1 agonist: human TAAR1 agonists, primary screen, Fluo-8 calcium fluorescence, CHO RD-HGA16 cells; Trace amine-associated receptor 1 (Homo sapiens), Q96RJ0; vehicle wells 0%, saturating PEA agonist 100%; AID 624467, 2012; activation, % at 3 µM; 360,000 tested, 0.99% active;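 active = activation above the mean activation of all test compounds in the run plus 3 SD, cut at about 38% in these data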
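Benchmarks: low control DMSO, high control PEA (EC100); System: CHO RD-HGA16 cells carrying human TAAR1 plus Gα16; Detection: Fluo-8 fluorescence, 5 s baseline then 140 s kinetic read; Schedule: 17-24 h plating, Fluo-8 75 min 37 °C, 30 min RT; Read-out basis: % activation from peak over basal fluorescence ratio, DMSO-to-PEA scaled.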
CRFR2-BP antag: antagonists of CRF-BP/CRF-R2 complex, primary screen, cell-based, HEK293, calcium dye fluorescence, uHTS; CRF-induced calcium fluorescence; 350,000 tested, 0.59% active; inhibition, % at 11.8 µM;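 active = inhibition of the ligand-induced calcium signal above about 50% at the single tested concentration, limit read from the data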
ANO1 activ: TMEM16A chloride channel activators or potentiators, primary screen, cell-based, HTS; Anoctamin-1 (Mus musculus), Q8BHY3; HEK293 TMEM16A/YFP-H148Q/I152L, iodide quench fluorescence; stronger effect = lower value; B-score at 10 µM; 340,000 tested, 0.3% active;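 active = fluorescence-ratio B-score plate-corrected deviation score at least 3 library SD below zero, with starting fluorescence score within 5 deviations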;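 also: channel opened by trigger with iodide after compound preincubation; score built on the fluorescence ratio of max minus min over baseline; more negative score means more quench and so TMEM16A activation or potentiation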
Target sequence (Q8BHY3 whole entry, looked up): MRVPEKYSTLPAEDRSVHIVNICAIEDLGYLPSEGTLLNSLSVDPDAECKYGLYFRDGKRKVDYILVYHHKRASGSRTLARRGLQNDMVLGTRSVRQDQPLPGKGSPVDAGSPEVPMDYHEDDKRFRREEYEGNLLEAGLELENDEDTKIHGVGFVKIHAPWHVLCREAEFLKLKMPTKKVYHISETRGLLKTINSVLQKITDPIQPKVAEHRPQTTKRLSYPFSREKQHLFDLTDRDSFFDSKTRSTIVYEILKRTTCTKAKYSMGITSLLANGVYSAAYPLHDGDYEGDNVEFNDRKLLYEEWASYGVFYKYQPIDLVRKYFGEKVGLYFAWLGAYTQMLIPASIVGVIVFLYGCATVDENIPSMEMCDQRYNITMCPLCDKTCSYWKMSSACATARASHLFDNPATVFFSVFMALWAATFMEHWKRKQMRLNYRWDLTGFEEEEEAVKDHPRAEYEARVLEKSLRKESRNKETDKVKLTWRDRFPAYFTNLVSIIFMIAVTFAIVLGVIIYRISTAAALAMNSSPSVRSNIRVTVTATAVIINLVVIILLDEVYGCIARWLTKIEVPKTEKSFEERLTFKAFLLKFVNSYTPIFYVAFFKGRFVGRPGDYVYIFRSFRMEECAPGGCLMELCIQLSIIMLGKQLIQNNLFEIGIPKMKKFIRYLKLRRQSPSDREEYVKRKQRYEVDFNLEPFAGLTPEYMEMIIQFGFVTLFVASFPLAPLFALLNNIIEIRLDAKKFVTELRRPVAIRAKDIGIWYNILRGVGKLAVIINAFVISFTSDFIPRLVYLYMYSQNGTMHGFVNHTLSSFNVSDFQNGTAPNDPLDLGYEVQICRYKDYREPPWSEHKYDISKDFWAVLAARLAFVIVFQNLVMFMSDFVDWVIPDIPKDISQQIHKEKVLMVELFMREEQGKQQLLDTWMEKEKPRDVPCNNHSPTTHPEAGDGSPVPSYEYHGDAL
TAAR1 antagonist: human TAAR1 antagonists, primary screen, Fluo-8 calcium fluorescence, CHO RD-HGA16 cells; Trace amine-associated receptor 1 (Homo sapiens), Q96RJ0; antagonist; inhibition, % at 3 µM; 360,000 tested, 1.5% active;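 active = inhibition above a per-plate cutoff, the mean inhibition of test compounds on that plate plus 3 SD, cut at about 49% in these data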
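Test system: CHO RD-HGA16 cells bearing hTAAR1 | Reagent: β-PEA, EC80 | Compound dosing: 3 µM, single point | Schedule: Dye loading 75 min at 37 °C, then 30 min room temperature | Signal: Calcium fluorescence with Fluo-8 | Evaluation: Percent inhibition of PEA-evoked calcium signal, max/basal emission ratio | Control set: DMSO-only wells and EC80 β-PEA-stimulated wells | Repeats: Singlicate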
TMEM16A inh: TMEM16A chloride channel inhibitors, primary screen, cell-based, HTS. Anoctamin-1 (Mus musculus), Q8BHY3. HEK293 TMEM16A/YFP iodide influx fluorescence, ionomycin. normalized B-score (activity score, 25-100; higher = stronger inhibition) at 10 µM. 310,000 tested, 1.2% active. AID 588511, 2011;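 active = ratio plate-corrected score three or more library SD toward inhibition, starting fluorescence score within five deviations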;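 also: score derived from kinetic fluorescence span divided by baseline fluorescence per well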
CRFR2-BP ag: agonists of CRF-BP/CRF-R2 complex, primary screen, cell-based, HEK293, calcium dye fluorescence, uHTS; activation, % at 13.2 µM; calcium dye fluorescence (FLIPR); percent of saturating CRF peptide response; CRF-binding protein / CRF receptor 2 complex (human); 350,000 tested, 0.46% active;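 active = activation of at least 50%, plus an integration ratio under a set limit after plate pattern correction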
TMEM16A reconf: TMEM16A chloride channel inhibitors, confirmation, cell-based, re-confirmation. HEK293 TMEM16A/YFP-H148Q, iodide quench fluorescence; ionomycin added to raise cell calcium. 2,300 tested, 39% active. inhibition, % at 10 µM. shares compounds with TMEM16A inh. AID 652189, 2013;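 active = mean duplicate percent inhibition, scaled so buffer wells are 0 and the reference blocker 100, over three buffer SD above buffer mean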
TMEM16A Ca cntr: calcium mobilization in TMEM16A/YFP HEK293 cells, confirmation, counter-screen for TMEM16A inhibitor project; shares compounds with TMEM16A inh; Fluo4 calcium mobilization; calcium response (% of ionomycin), % at 10 µM; 2,300 tested, 2% active;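 active = duplicate-averaged calcium signal over 20% of the ionomycin maximum, relative to buffer baseline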;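 also: each well's signal is peak minus trough fluorescence divided by its pre-addition baseline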
YFP-HEK293 quench: iodide YFP quench changes in parental YFP-HEK293, counter-screen for TMEM16A inhibitor project, cell-based; ionomycin; shares compounds with TMEM16A inh; AID 652233, 2013; 2,300 tested, under 10 active; YFP ratio F(max-min)/F0 at 10 µM;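 active = yellow fluorescent protein signal ratio exceeding the buffer control mean by over 5 SD of those controls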;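 also: ratio is mean of duplicate wells from kinetic YFP trace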
ClC-1 inh: ClC-1 chloride channel inhibition, selectivity assay for TMEM16A inhibitor project, cell-based, voltage-dependent ClC-1; shares compounds with TMEM16A inh; CHO ClC-1-YFP, iodide influx fluorescence quench; iodide control reads 0, buffer control 100; ratio percent, % at 10 µM; 2,300 tested, under 10 active;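 active = duplicate-mean ratio percent above the mean of iodide-only control wells, which defines zero, plus 5 of their SD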;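 also: higher percent means stronger block of ClC-1 iodide influx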
Of the large screens only hits and unclear results are named; the others gave an inactive call (follow-up assays come after a bar, where shown).

CC1=C(C(N)=O)C(c2ccncc2)n2nc(-c3ccccc3Cl)nc2N1 (stereo not given)	TMEM16A inh 100 | TMEM16A reconf inactive | TMEM16A Ca cntr inactive | YFP-HEK293 quench inactive | ClC-1 inh inactive
C#CCN(C(=O)c1cc(COc2cccc(C(F)(F)F)c2)on1)C1CCCCC1	TMEM16A inh 100 | TMEM16A reconf 54.0% | TMEM16A Ca cntr inactive | YFP-HEK293 quench inactive | ClC-1 inh inactive
Cc1onc(C(=O)Nc2cccc(C(F)(F)F)c2)c1[N+](=O)[O-]	none
CCOC(=O)c1cc(-c2ccccc2)sc1NC(=O)c1ccc(OC)cc1	none (no result: TAAR1 agonist, ANO1 activ, TAAR1 antagonist)
O=C1NC[C@@H](CCCCN2C[C@H](Cc3ccc(O)cc3)N(CCC3CCCCC3)C(=O)C2=O)N(CCc2ccc(O)cc2)C1=O	none (no result: CRFR2-BP antag, ANO1 activ, TMEM16A inh, CRFR2-BP ag)
COc1cc(C(=O)C(=O)N2CCN(c3ccccc3)CC2)cc(OC)c1OC	none (no result: CRFR2-BP antag, ANO1 activ, TMEM16A inh, CRFR2-BP ag)
Cc1nc2ccccc2c2c1CC(C(C)(Cl)Br)O2 (stereo not given)	TMEM16A inh 25 | TMEM16A reconf 18% | TMEM16A Ca cntr inactive | YFP-HEK293 quench inactive | ClC-1 inh inactive
CC1Sc2ccc(S(=O)(=O)CCC(=O)NCc3ccc(Cl)cc3)cc2NC1=O (stereo not given)	TMEM16A inh 25 | TMEM16A reconf inactive | TMEM16A Ca cntr inactive | YFP-HEK293 quench inactive | ClC-1 inh inactive
CCOC(=O)Nc1csnn1	none (no result: TMEM16A inh)
CCOc1ccc(NC(=O)CN(C)C(=O)Cc2ccc3c(c2)OCCO3)cc1OCC	none (no result: ANO1 activ, TMEM16A inh)
CCCCN(C)CCn1c(=S)[nH]c2ccc(N3CCOCC3)cc2c1=O	TMEM16A inh 25 | TMEM16A reconf inactive | TMEM16A Ca cntr inactive | YFP-HEK293 quench inactive | ClC-1 inh inactive
CC(=O)Nc1ccc(NC(=O)c2cc(-c3ccccc3)nc3ccccc23)cc1	none
CC(=O)Nc1ccc(NC(=O)c2ccc(-c3c(C)noc3C)c3ccoc23)cc1	none (no result: CRFR2-BP antag, ANO1 activ, TMEM16A inh, CRFR2-BP ag)
C=CCOC(=O)C1=C(C)NC(C)=C(C(=O)OCC=C)C1c1ccco1	none | TMEM16A reconf inactive | TMEM16A Ca cntr inactive | YFP-HEK293 quench inactive | ClC-1 inh inactive
CC(=O)Nc1ccc(S(=O)(=O)N2CCN(CCCOc3ccccc3Cl)CC2)cc1	TMEM16A inh 25 | TMEM16A reconf inactive | TMEM16A Ca cntr inactive | YFP-HEK293 quench inactive | ClC-1 inh inactive
CC(=O)N1CCc2ccc(S(=O)(=O)N3CC(C)OC(C)C3)cc21 (stereo not given)	none
O=C(CSC1=NCCS1)Nc1ccnc2ccccc12	TMEM16A inh 100 | TMEM16A reconf 18.5% | TMEM16A Ca cntr inactive | YFP-HEK293 quench inactive | ClC-1 inh inactive
COc1ccc(/C=C/C(=O)NNC(=O)C(C)Oc2ccccc2F)cc1OC (stereo not given)	none (no result: TMEM16A inh)
COc1cc(F)c(C2=CC(=O)C[C@H](c3ccc(F)cc3)C2)cc1F	none (no result: TMEM16A inh)
